ChEMBL document CHEMBL4613270, “Structure-Activity Relationship Study Enables the Discovery of a Novel Berberine Analogue as the RXRα Activator to Inhibit Colon Cancer” (J Med Chem, 2020)
Active and inactive are the calls of the source. No cut-off for these calls is given here.

How the values were obtained:
KM12C [1] = test: Antitumor activity against human KM12C cells xenografted in BALB/c mouse assessed as inhibition of tumor growth at 100 mg/kg, ig dosed daily for 15 days relative to control; type: functional; settings: po, 360 h, read-out: TGI
Procedure, shortened: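 Nude mice received subcutaneous injections of KM12C cells (1×10⁶ in 100 μL HBSS) into both flanks. After seven days, tumour-bearing mice (80–200 mm³) were randomized into three groups. Daily intragastric dosing at 100 mg/kg, or CMC-Na vehicle, for 15 days. Tumours then excised and weighed; inhibition rate calculated versus vehicle.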

[2] = target: T1, Retinoic acid receptor RXR-alpha (Homo sapiens, UniProt P19793); test: Binding affinity to His-tagged RXRalpha LBD (unknown origin) expressed in Escherichia coli strain BL21 (DE3) by fluorescence quenching analysis
T1 sequence (P19793 whole entry): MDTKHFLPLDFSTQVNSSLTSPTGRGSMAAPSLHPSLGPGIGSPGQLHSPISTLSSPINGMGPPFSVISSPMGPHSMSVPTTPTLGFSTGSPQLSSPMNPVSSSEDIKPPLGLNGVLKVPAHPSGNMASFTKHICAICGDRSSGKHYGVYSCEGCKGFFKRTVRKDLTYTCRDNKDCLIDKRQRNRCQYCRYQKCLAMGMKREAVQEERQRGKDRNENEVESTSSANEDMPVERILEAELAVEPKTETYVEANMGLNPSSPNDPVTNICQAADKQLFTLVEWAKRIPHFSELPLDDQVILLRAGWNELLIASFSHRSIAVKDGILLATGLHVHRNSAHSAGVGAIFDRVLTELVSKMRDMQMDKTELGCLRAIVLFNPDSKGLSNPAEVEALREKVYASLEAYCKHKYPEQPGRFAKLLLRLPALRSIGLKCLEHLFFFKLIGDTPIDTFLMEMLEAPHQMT
Procedure, shortened: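 His-RXRα-LBD expressed from pET15b in E. coli BL21(DE3), induced with 0.1 mM IPTG at 16 °C for 16 h, purified on Ni-NTA. Protein held at 1 μM in PBS pH 7.4 and titrated with ligand (2–30 μM). Excitation 280 nm, emission scanned 290–600 nm, DMSO blank subtracted, each spectrum measured three times. Apparent Kd taken from the titration curve.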

[3] = target: T2, Retinoic acid receptor RXR-alpha (Homo sapiens) (UniProt P19793); test: In-vivo activation of RXRalpha in BALB/c mouse xenografted with human KM12C cells assessed as reduction in Cdc2 protein expression at 100 mg/kg, ig dosed daily for 15 days by immunohistochemistry analysis; type: functional, organism-based
T2 sequence (whole entry): T1 sequence (P19793 whole entry)
Procedure, shortened: (§1)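 KM12C cells (1×10^6 per mouse in 100 μL HBSS) injected subcutaneously into both flanks of nude mice; after seven days, randomized to three groups, dosed intragastrically once daily for 15 days with vehicle (CMC-Na) or 100 mg/kg compound; mice euthanized and tumors removed for analysis.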

[4] = target: T2, Retinoic acid receptor RXR-alpha (Homo sapiens); test: Activation of RXRalpha (unknown origin) expressed in human KM12C cells co-expressing beta-catenin and c-Cbl assessed as induction of beta-caten interaction with c-Cbl at 25 to 50 uM incubated for 15 hrs by mammalian two-hybrid assay; type: cell-based
Procedure, shortened: (§2)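 Mammalian two-hybrid: cells co-transfected by lipofection with pBIND-β-catenin/S33Y plus pACT-RXRα (RXRα–β-catenin) or pACT-c-Cbl (β-catenin–c-Cbl); 20 h after transfection, compound added for 15 h; cells lysed in passive lysis buffer, 4 °C, 1 h; firefly and Renilla luciferase read by dual-luciferase kit.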

[5] = Toxicity in BALB/c mouse xenografted with human KM12C cells assessed as effect on biochemical parameter by measuring IBIL level at 100 mg/kg, ig dosed daily for 15 days by automatic chemistry analyzer based analysis (reference value: 0.55 +/- 0.096 umol/L); type: organism-based; settings: in vivo, po, 360 h
[6] = target: T2, Retinoic acid receptor RXR-alpha (Homo sapiens); test: In-vivo activation of RXRalpha in BALB/c mouse xenografted with human KM12C cells assessed as reduction in c-Myc protein expression at 100 mg/kg, ig dosed daily for 15 days by Western blot analysis; type: functional, organism-based; procedure, shortened: as §1
[7] = MRT (infinity) in Sprague-Dawley rat at 100 mg/kg, ig measured after 0.083 to 36 hrs by LC-MS/MS analysis; type: ADME, organism-based; settings: in vivo, po
Procedure, shortened: (§3)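 SD rats (200 ± 20 g) randomized to three groups; single intragastric dose of 100 mg/kg or vehicle (0.5% CMC-Na). Tail-vein blood (0.5 mL) drawn at 0.083, 0.25, 0.5, 1, 2, 4, 8, 12, 24 and 36 h. Plasma separated by centrifugation at 2000 rpm for 10 min, frozen at -80 °C, then quantified by LC-MS/MS.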

[8] = target: T2, Retinoic acid receptor RXR-alpha (Homo sapiens); test: In-vivo activation of RXRalpha in BALB/c mouse xenografted with human KM12C cells assessed as reduction in c-Myc mRNA expression at 100 mg/kg, ig dosed daily for 15 days by real-time PCR analysis; type: functional, organism-based; procedure, shortened: as §1
[9] = target: T2, Retinoic acid receptor RXR-alpha (Homo sapiens); test: Induction of conformational changes in His-tagged RXRalpha LBD (unknown origin) expressed in Escherichia coli strain BL21 (DE3) at 5 uM by circular dichroism spectroscopic assay
Procedure, shortened: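 His-RXRα-LBD expressed in E. coli BL21(DE3) (0.1 mM IPTG, 16 °C, 16 h), Ni-NTA purified, diluted to 1 µM in 0.01 M phosphate buffer; compound 5 µM (0.01% DMSO). CD spectra recorded 180-260 nm at 25 °C, 0.1 cm path, 1 nm bandwidth, 20 nm/min, 5 min after compound addition.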

[10] = target: T2, Retinoic acid receptor RXR-alpha (Homo sapiens); test: Activation of RXRalpha in human SW620 cells assessed as reduction in Cdc2 mRNA expression at 40 to 80 uM incubated for 15 hrs by real-time PCR analysis; type: cell-based; settings: SW-620
[11] = target: T2, Retinoic acid receptor RXR-alpha (Homo sapiens); test: Activation of RXRalpha (unknown origin) expressed in human HCT116 cells co-expressing beta-catenin assessed as induction of RXRalpha interaction with beta-catenin at 30 to 60 uM incubated for 15 hrs by mammalian two-hybrid assay; type: cell-based; settings: HCT-116; procedure, shortened: as §2
[12] = Toxicity in BALB/c mouse xenografted with human KM12C cells assessed as effect on biochemical parameter by measuring creatinine level at 100 mg/kg, ig dosed daily for 15 days by automatic chemistry analyzer based analysis (reference value: 27.02 +/- 1.22 umol/L); type: organism-based; settings: in vivo, po, 360 h
[13] = target: T2, Retinoic acid receptor RXR-alpha (Homo sapiens); test: Activation of RXRalpha in human HCT116 cells assessed as induction of beta-catenin protein degradation at 30 to 60 uM incubated for 15 hrs by Western blot analysis; type: cell-based; settings: HCT-116
[14] = Half life in Sprague-Dawley rat at 100 mg/kg, ig measured after 0.083 to 36 hrs by LC-MS/MS analysis; type: ADME, organism-based; settings: in vivo, po; procedure, shortened: as §3
[15] = target: T2, Retinoic acid receptor RXR-alpha (Homo sapiens); test: In-vivo activation of RXRalpha in BALB/c mouse xenografted with human KM12C cells assessed as reduction in Cdc2 protein expression at 100 mg/kg, ig dosed daily for 15 days by Western blot analysis; type: functional, organism-based; procedure, shortened: as §1
KM12C [16] = test: Activation of RXRalpha R371S mutant LBD (unknown origin) expressed in human KM12C cells at 50 uM incubated for 15 hrs by luciferase reporter gene assay; type: cell-based
Procedure, shortened: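 KM12C cells co-transfected with pG5luc and pBIND-RXRα-LBD (wild type or mutants) using Lipofectamine 2000. Twenty hours after transfection, compound added at 50 μM for 15 h. Cells lysed in passive lysis buffer (4 °C, 1 h), then firefly and Renilla luciferase read by dual-luciferase assay. Basal level normalized to 1.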

SMILES | inhibition in vivo at 100 mg/kg (KM12C [1]) [%] | Kd [2] [µM] | Activity [3] | Activity [4] | Activity [5] [µmol/L] | Activity [6] | MRT inf [7] [h] | Activity [8] | Activity [9] | Activity [10] | Activity [11] | Activity [12] [µmol/L] | Activity [13] | half-life [14] [h] | Activity [15] | Activity (KM12C [16])
COc1ccc2c(c1)CC[n+]1cc3c(OC)cccc3cc1-2.[Cl-] | 69.1 | 18.9 | Active | Active | 0.52 | Active | 15.7 | Active | Active | Active | Active | 28.95 | Active | 11.6 | Active | inactive
COc1ccc2cc3[n+](cc2c1OC)CCc1cc2c(cc1-3)OCO2.[Cl-] [BERBERINE CHLORIDE] | 33.6 | 24.8 | Active | Active | 0.4 | Active | 31.5 | Active | Active | Active | Active | 24.36 | Active | 29 | Active | inactive
